Shown are actives, neighbours in structure and some others; about 1.9% of the full set was active somewhere.
UHRF1 binding: UHRF1 methylated DNA binding inhibitors, primary screen, counter-screen for MBD2 inhibitor project, biochemical, TR-FRET, human UHRF1, single concentration | E3 ubiquitin-protein ligase UHRF1 (Homo sapiens), Q96T88 | actives 0.75% (n = 370,000) | AID 687016, 2013 | inhibition, % at 4.4 µM | UHRF1 binding to methylated oligo; in the data active means inhibition above about 21%;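 further: UHRF1 SRA domain binding a hemimethylated CpG hairpin DNA probe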
MBD2 DNA inh: inhibitors of MBD2 binding to methylated DNA, primary screen, biochemical, TR-FRET, DNA-binding domain, human | inhibition, % at 4.4 µM | MBD2 binding to methylated oligonucleotide | actives 0.31% (n = 370,000); in the data active means inhibition above about 13%
Target sequence (Q9UBB5 whole entry, looked up, the tested form may be a part): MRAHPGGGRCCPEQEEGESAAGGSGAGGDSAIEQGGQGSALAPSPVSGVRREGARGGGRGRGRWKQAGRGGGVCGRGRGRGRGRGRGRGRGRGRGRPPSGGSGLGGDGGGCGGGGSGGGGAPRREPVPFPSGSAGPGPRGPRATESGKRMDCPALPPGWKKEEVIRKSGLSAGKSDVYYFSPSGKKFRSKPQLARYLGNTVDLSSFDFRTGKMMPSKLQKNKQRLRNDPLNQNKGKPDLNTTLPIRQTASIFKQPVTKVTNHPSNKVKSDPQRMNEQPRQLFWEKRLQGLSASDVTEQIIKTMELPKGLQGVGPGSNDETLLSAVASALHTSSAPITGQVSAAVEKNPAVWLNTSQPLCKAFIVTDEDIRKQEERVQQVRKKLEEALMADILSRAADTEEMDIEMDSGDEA
DDE Tn6 FP inh: inhibitors of Tn6 peptide binding to fibrin DD(E), primary screen, biochemical, fluorescence polarization, human fibrin, Tn6 probe | Fibrinogen beta chain (Homo sapiens), P02675 | Fibrin DD(E) TRITC-Tn6 fluorescence polarization displacement | inhibition, % at 8.3 µM | actives 0.21% (n = 370,000) | AID 720509, 2013;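 active means inhibition above a per-campaign cutoff: mean of compounds within control limits plus 3 SD, cut at about 15% in these data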
LEDGF integ inh: blockers of LEDGF/p75-dependent integrase strand transfer – biochemical, TR-FRET, high throughput, primary screen; HIV-1 integrase (with human LEDGF/p75); TR-FRET IN-LEDGF/p75 DNA integration, Eu/Cy5; inhibition, % at 3.7 µM; actives 0.64% (n = 370,000); AID 743269, 2014;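 active means inhibition above the screen-wide mean plus 3 SD, cut at about 13% in these data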;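 further: signal is the Cy5 over europium emission ratio at 671 and 618 nm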
DDE Tn7 FP inh: inhibitors of Tn7 peptide binding to fibrin DD(E), primary screen, biochemical, fluorescence polarization, human fibrin, Tn7 probe | Fibrinogen beta chain (Homo sapiens), P02675 | FP displacement of FITC-Tn7 peptide from fibrin DD(E); 0% = median of compound wells per plate | inhibition, % at 8.3 µM | actives 0.13% (n = 370,000) | AID 720508, 2013;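 active means inhibition above the mean of compounds falling within the control limits plus 3 SD of them, cut at about 14% in these data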
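Test system – human fibrin DD(E) · Times – 10 min preincubation, 3 h with tracer, room temperature · Detection – fluorescence polarization of the labelled Tn7 tracer · Measure – percent inhibition normalized to high-control wells · Benchmarks – high control wells with 10 µM unlabelled Aha-Tn7 peptide (full inhibition) · Repeats – singlicate testing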
TDP2 absorb: human TDP2 enzyme inhibitors, primary screen, biochemical, epi absorbance, recombinant enzyme | Tyrosyl-DNA phosphodiesterase 2 (Homo sapiens), O95551 | T5PNP hydrolysis, p-nitrophenol absorbance 415 nm | inhibition, % at 12.8 µM | actives 0.34% (n = 370,000);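 active means inhibition above the mean of all tested compounds plus 3 SD, set per campaign, cut at about 25% in these data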
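Evaluation: % inhibition relative to enzyme-containing and enzyme-free wells. Material: recombinant human TDP2. Benchmarks: enzyme-free and DMSO wells. Timing: enzyme reaction with compound for 2 h at 37 °C. Compound dosing: 12.8 µM only. Measured by: p-Nitrophenol epi absorbance. Reagent: T5PNP substrate at 5 mM, a TopII-DNA adduct mimic. Replication: single well per compound.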
DDE Tn7 confirm: inhibitors of Tn7 peptide binding to fibrin DD(E), confirmation, biochemical, fluorescence polarization, human fibrin, Tn7 probe; FP displacement of TRITC-Tn7 peptide from DD(E); 0% set at plate's compound-well median; inhibition, % at 8.3 µM; actives 5% (n = 460); shares compounds with DDE Tn7 FP inh; AID 720628, 2013;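 active means inhibition above the campaign cutoff, the mean of compounds within control limits plus 3 SD, cut at about 14% in these data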;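 further: displacers lower polarization since freed probe rises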
DDE Tn7 FP ctr: counter-screen for inhibitors of Tn7 peptide binding to fibrin DD(E). shares compounds with DDE Tn7 FP inh. TRITC-Tn7 probe displacement, fluorescence polarization. inhibition, % at 8.3 µM. actives 3% (n = 460);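 active means inhibition above the cutoff, the mean of compounds lying between the control bounds plus 3 SD of those compounds, cut at about 17% in these data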
Tn6 DDE ctr: counter-screen for inhibitors of Tn6 peptide binding to fibrin DD(E) | shares compounds with DDE Tn6 FP inh | TRITC-Tn6 fluorescence polarization displacement; 0% = median of compound wells, not DMSO | inhibition, % at 8.3 µM | actives 2% (n = 680);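 active means inhibition above the mean of test compounds lying between the control limits plus 3 SD of those, cut at about 14% in these data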
DDE Tn6 confirm: inhibitors of Tn6 peptide binding to fibrin DD(E), confirmation, biochemical, fluorescence polarization, human fibrin, Tn6 probe | shares compounds with DDE Tn6 FP inh | AID 720631, 2013 | actives 10% (n = 680) | inhibition, % at 8.3 µM | FP displacement of TRITC-Tn6 peptide from DD(E); 0% = per-plate median of test wells;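 active means inhibition above the mean of compounds lying within the control limits plus 3 SD, cut at about 16% in these data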
TDP2 inh conf: human TDP2 enzyme inhibitors, retest, confirmation, biochemical, epi absorbance, recombinant enzyme; absorbance read-out; inhibition, % at 12.8 µM; actives 22% (n = 1,100); shares compounds with TDP2 absorb; in the data active means inhibition above about 25%
Numbers stand for hits; i = inactive; nt = not tested or not shown.

SMILES | UHRF1 binding | MBD2 DNA inh | DDE Tn6 FP inh | LEDGF integ inh | DDE Tn7 FP inh | TDP2 absorb | TDP2 inh conf | others
CCNC(=O)C1OC(n2cnc3c(N)ncnc32)C(O)C1O (stereo not drawn) | i | i | 16 | i | i | i | nt | Tn6 DDE ctr=i;DDE Tn6 confirm=i
COc1ccc(-n2nnnc2C(c2cccc3ccccc23)N2CCC3(CC2)C(=O)NCN3c2ccccc2)cc1 (stereo not drawn) | i | i | i | i | i | i | nt
Nc1c(C(=O)OCc2ccccc2)c2nc3ccccc3nc2n1Cc1cccs1 | i | i | i | i | i | 25 | i
O=[N+]([O-])c1ccc(N2CCCCCC2)c2nonc12 | i | i | 85 | i | i | i | nt | Tn6 DDE ctr=i;DDE Tn6 confirm=66
O=[N+]([O-])c1ccccc1CNCCc1c[nH]c2ccccc12 | i | i | i | i | i | 25 | i
Cc1cc(OCC(=O)NCc2ccncc2)c2c3c(c(=O)oc2c1)CCC3 | i | i | i | i | i | 26 | i
CCC1(c2ccccc2)C(=O)N(C)C(=O)N(C)C1=O | i | i | i | i | i | i | nt
COc1ccc(N2C(=O)NC(=O)/C(=C\c3ccccc3[N+](=O)[O-])C2=O)cc1 | i | i | i | i | i | i | nt
O=[N+]([O-])c1ccc(NCc2ccccc2)c2nonc12 | i | i | 21 | i | 61 | i | nt | DDE Tn7 confirm=46;DDE Tn7 FP ctr=27;Tn6 DDE ctr=46;DDE Tn6 confirm=27
CCOC(=O)c1cc2c(cn1)[C@H](CCO)NC2 | i | i | i | i | i | i | nt
COCCCn1c(N)c(C(=O)Nc2sc3c(c2C(=O)OC)CCCC3)c2nc3ccccc3nc21 | i | i | i | i | i | 35 | i
CCOC(=O)C1=C(C(=O)OCC)C2(c3ccccc3)c3ccccc3C1(C)N2C (stereo not drawn) | i | i | i | i | i | i | nt
C[C@]12CCC3C(CC[C@H]4C[C@H](O)CC[C@]34C)C1C[C@@H](O)[C@H]2O (stereo partly drawn) | i | i | i | i | i | i | nt
O=P(C(Cl)Cl)(N1CCOCC1)N1CCOCC1 | i | i | i | i | i | 30 | i
CCN1C(=O)CC(=O)N(CC)C1=S | i | i | i | i | i | i | nt
O=C(NC1CN2CCC1CC2)c1ccc(Cl)cc1 (stereo not drawn) | i | i | i | i | i | i | nt
CN1C(=O)C(=Cc2ccccc2Oc2ccc(Cl)c(F)c2)C(=O)N(C)C1=O | i | i | i | i | i | 25 | i
Nc1ccc2ccc3cccc[n+]3c2c1 | i | i | i | i | 70 | i | nt | DDE Tn7 confirm=25;DDE Tn7 FP ctr=i
Cc1cc(/C=C2/C(=O)NC(=O)N(C)C2=O)c(C)n1-c1ccccc1 | i | i | i | i | i | i | nt
C[C@]1(O)CCC2C3CC[C@H]4C[C@@H](OC(=O)[C@@H](N)CCCCN)CC[C@]4(C)C3CC[C@@]21C (stereo partly drawn) | i | i | i | i | i | i | nt
CCC(C)OC(=O)c1c(N)n(Cc2cccs2)c2nc3ccccc3nc12 (stereo not drawn) | i | i | i | i | i | i | nt
O=c1cc(C(F)(F)F)c2cc3c4c(c2o1)CCCN4CCC3 | i | i | i | i | 33 | i | nt | DDE Tn7 confirm=i;DDE Tn7 FP ctr=i
COC(=O)C1=C(c2ccc(OC(F)(F)F)cc2)C[C@@H]2CC[C@H]1N2C(=O)N1CCc2cc(OC)c(OC)cc2C1 | i | i | i | i | i | i | nt
CC[C@]12CCN(CC3(O)CC3)[C@H](Cc3ccc(O)cc31)C2(C)C | i | i | i | i | i | i | nt
C=CCNC(=S)N1Cc2cc(Br)ccc2-n2nncc2C1 | i | i | i | i | i | i | nt
SMILES | UHRF1 binding | MBD2 DNA inh | DDE Tn6 FP inh | LEDGF integ inh | DDE Tn7 FP inh | TDP2 absorb | TDP2 inh conf | others
Nc1ccc2nonc2c1[N+](=O)[O-] | i | i | i | i | 20 | i | nt | DDE Tn7 confirm=i;DDE Tn7 FP ctr=i
CCC1CCC(C)N(N=O)C1 (stereo not drawn) | i | i | i | i | i | i | nt
CCCCn1c(=O)c(C=Nc2ccc(Cl)cc2)c(O)n(Cc2ccco2)c1=O | i | i | i | i | i | i | nt
CN1C(=O)NC(=O)/C(=C/c2ccc([N+](=O)[O-])s2)C1=O | i | i | i | i | i | 25 | i
CCN1CCN(c2ccc(N)cc2)CC1 | i | i | i | i | i | 32 | i
FC(F)(F)c1cccc(NC2=NCCCS2)c1 | i | i | i | i | 14 | i | nt | DDE Tn7 confirm=i;DDE Tn7 FP ctr=i
COc1ccccc1CN1CCN(C(=O)COc2ccc3ccccc3c2)CC1 | i | i | i | i | i | 25 | i
COc1ccc(OC)c(N2C(=O)NC(=O)/C(=C\c3ccc([N+](=O)[O-])s3)C2=O)c1 | i | i | i | i | i | 28 | i
C[C@H](CO)N1C[C@H](C)[C@H](CN(C)C(=O)Oc2ccccc2)OCc2cnnn2CCCC1=O | i | i | i | i | i | i | nt
